# Test results as given in ChEMBL document CHEMBL3621107, “Ring fusion strategy for synthesis and lead optimization of sulfur-substituted anthra[1,2-c][1,2,5]thiadiazole-6,11-dione derivatives as promising scaffold of antitumor agents” (Eur J Med Chem, 2015).
# Tests used:
# Type in all cases: functional
# NCI-H522 = experiment: Cytotoxicity against human NCI-H522 cells after 48 hrs by SRB assay; settings: NCI-H522, 48 h
# Outline: (§1)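 Second-stage NCI-60 panel run by the NCI Developmental Therapeutics Program, covering nine tumour subpanels. Five concentrations were tested: 0.01, 0.1, 1, 10 and 100 μM. Percentage growth at each level was plotted against log10 drug concentration. GI50, TGI and LC50 were read from these dose-response curves. Subpanel MID values were divided into the full-panel MID to give selectivity ratios.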
# 786-0 = experiment: Cytotoxicity against human 786-0 cells after 48 hrs by SRB assay; settings: 786-0, 48 h
# Outline: (§2)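 NCI-60 human tumour cell panel screen, second stage, run by the NCI Developmental Therapeutics Program. Compounds were tested at five concentrations (0.01, 0.1, 1, 10 and 100 μM). Percentage growth was plotted against log10 concentration for each cell line. GI50, TGI and LC50 were taken from these dose-response curves.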
# [1] = Cytotoxicity against human renal cancer cells assessed as growth inhibition after 48 hrs by SRB assay; settings: Cancer cell lines
# Outline: (§3)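 Values come from the NCI-60 five-dose panel (0.01–100 µM). The subpanel MID is the mean GI50 over the lines of that tumour subpanel. The selectivity ratio is the full-panel MID divided by the subpanel MID; 3–6 is rated moderate and >6 high.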
# OVCAR-8 = experiment: Cytotoxicity against human OVCAR8 cells after 48 hrs by SRB assay; settings: OVCAR-8, 48 h; for CC50: read-out: LC50 (the source's name); outline: as §1
# IGROV-1 = experiment: Cytotoxicity against human IGROV1 cells after 48 hrs by SRB assay; settings: IGROV-1, 48 h; outline: as §2
# SNB-75 = experiment: Cytotoxicity against human SNB75 cells after 48 hrs by SRB assay; settings: SNB-75, 48 h
# Outline: (§4)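 NCI-60 five-dose study run by NCI DTP at 0.01, 0.1, 1, 10 and 100 µM. Percentage growth at each level was plotted against log10 concentration for each line, and GI50, TGI and LC50 were read from the dose-response curves.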
# U-251 = experiment: Cytotoxicity against human U251 cells after 48 hrs by SRB assay; settings: U-251, 48 h; outline: as §4
# UACC-62 = experiment: Cytotoxicity against human UACC62 cells after 48 hrs by SRB assay; settings: UACC-62, 48 h; outline: as §4
# [2] = Cytotoxicity against human CNS cancer cells assessed as growth inhibition after 48 hrs by SRB assay; settings: Cancer cell lines
# Outline: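 NCI-60 five-dose data (0.01–100 μM) were grouped by tumour subpanel. A subpanel mean (MID) of GI50 was computed for the CNS cancer lines. A selectivity ratio was obtained as full-panel MID divided by subpanel MID: 3–6 counts as moderate, >6 as high.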
# MOLT-4 = experiment: Cytotoxicity against human MOLT4 cells after 48 hrs by SRB assay; settings: MOLT-4, 48 h; outline: as §1
# [3] = Cytotoxicity against human ovarian cancer cells assessed as growth inhibition after 48 hrs by SRB assay; settings: Cancer cell lines; outline: as §3
# PC-3 = experiment: Cytotoxicity against human PC3 cells after 48 hrs by SRB assay; settings: PC-3, 48 h; outline: as §1
# [4] = Cytotoxicity against human prostate cancer cells assessed as growth inhibition after 48 hrs by SRB assay; settings: Cancer cell lines; outline: as §3
# RXF 393 = experiment: Cytotoxicity against human RXF393 cells after 48 hrs by SRB assay; settings: RXF 393, 48 h; outline: as §1
# NCI/ADR-RES = experiment: Cytotoxicity against human NCI/ADR-RES cells after 48 hrs by SRB assay; outline: as §1
# SN12C = experiment: Cytotoxicity against human SN12C cells after 48 hrs by SRB assay; settings: for CC50: read-out: LC50 (the source's name); outline: as §1
# TK-10 = experiment: Cytotoxicity against human TK10 cells after 48 hrs by SRB assay; settings: TK-10, 48 h; outline: as §4
# SK-MEL-5 = experiment: Cytotoxicity against human SK-MEL-5 cells after 48 hrs by SRB assay; settings: SK-MEL-5, 48 h; outline: as §1
# NCI-H460 = experiment: Cytotoxicity against human NCI-H460 cells after 48 hrs by SRB assay; settings: NCI-H460, 48 h; outline: as §1
# [5] = Cytotoxicity against human colon cancer cells assessed as growth inhibition after 48 hrs by SRB assay; settings: Cancer cell lines; outline: as §3
# SK-OV-3 = experiment: Cytotoxicity against human SKOV3 cells after 48 hrs by SRB assay; settings: SK-OV-3, 48 h; outline: as §1
# UACC-257 = experiment: Cytotoxicity against human UACC257 cells after 48 hrs by SRB assay; settings: UACC-257, 48 h; outline: as §4
# UO-31 = experiment: Cytotoxicity against human UO31 cells after 48 hrs by SRB assay; settings: UO-31, 48 h; outline: as §4
# HT-29 = experiment: Cytotoxicity against human HT-29 cells after 48 hrs by SRB assay; settings: HT-29, 48 h; outline: as §2
# COLO 205 = experiment: Cytotoxicity against human COLO205 cells after 48 hrs by SRB assay; settings: COLO 205, 48 h; outline: as §2
# SF-539 = experiment: Cytotoxicity against human SF539 cells after 48 hrs by SRB assay; settings: SF-539, 48 h; outline: as §1
# SW-620 = experiment: Cytotoxicity against human SW620 cells after 48 hrs by SRB assay; settings: SW-620, 48 h; outline: as §4
# A549 = experiment: Cytotoxicity against human A549 cells after 48 hrs by SRB assay; settings: A549, 48 h; outline: as §2
# SR = experiment: Cytotoxicity against human SR cells after 48 hrs by SRB assay; outline: as §4
# T47D = experiment: Cytotoxicity against human T47D cells after 48 hrs by SRB assay; outline: as §4
smiles,measurement,setting,value
O=C1c2ccccc2C(=O)c2c1cc(Sc1ccc(F)cc1F)c1nsnc21,GI50,NCI-H522,3.76 µM
same,LC50 (concentration giving 50% net cell kill),NCI-H522,37.1 µM
same,TGI,NCI-H522,12.4 µM
same,GI50,786-0,1.85 µM
same,LC50 (concentration killing 50% of cells),786-0,6.75 µM
same,TGI,786-0,3.53 µM
same,GI50,[1],2.53 µM
same,GI50,OVCAR-8,1.58 µM
same,TGI,OVCAR-8,3.63 µM
same,CC50,OVCAR-8,8.34 µM
same,GI50,IGROV-1,2.93 µM
same,LC50,IGROV-1,46.6 µM
same,TGI,IGROV-1,10.2 µM
same,GI50,SNB-75,1.57 µM
same,LC50 (concentration killing 50% of cells),SNB-75,13.1 µM
same,TGI,SNB-75,4.22 µM
same,GI50,U-251,1.9 µM
same,LC50,U-251,9.94 µM
same,TGI,U-251,4.35 µM
same,GI50,UACC-62,1.73 µM
same,LC50,UACC-62,12.9 µM
same,TGI,UACC-62,4.37 µM
same,GI50,[2],5.69 µM
same,GI50,MOLT-4,1.11 µM
same,LC50,MOLT-4,> 100 µM
same,TGI,MOLT-4,5.46 µM
same,GI50,[3],2.7 µM
same,GI50,PC-3,1.96 µM
same,LC50 (concentration killing 50% of cells),PC-3,85.7 µM
same,TGI,PC-3,6.41 µM
same,GI50,[4],4.13 µM
same,GI50,RXF 393,2.02 µM
same,LC50 (concentration killing 50% of cells),RXF 393,6.67 µM
same,TGI,RXF 393,3.69 µM
same,GI50,NCI/ADR-RES,1.74 µM
same,LC50 (concentration killing 50% of cells),NCI/ADR-RES,> 100 µM
same,TGI,NCI/ADR-RES,4.59 µM
same,GI50,SN12C,1.64 µM
same,TGI,SN12C,4.96 µM
same,CC50,SN12C,19.4 µM
same,GI50,TK-10,5.07 µM
same,LC50 (concentration killing 50% of cells),TK-10,38.6 µM
same,TGI,TK-10,14.1 µM
same,GI50,SK-MEL-5,1.41 µM
same,LC50,SK-MEL-5,5.72 µM
same,TGI,SK-MEL-5,2.84 µM
same,GI50,NCI-H460,25.9 µM
same,LC50 (concentration killing 50% of cells),NCI-H460,> 100 µM
same,TGI,NCI-H460,> 100 µM
same,GI50,[5],7.43 µM
same,GI50,SK-OV-3,2.34 µM
same,LC50,SK-OV-3,13 µM
same,TGI,SK-OV-3,5.08 µM
same,GI50,UACC-257,1.59 µM
same,LC50,UACC-257,18 µM
same,TGI,UACC-257,4.64 µM
same,GI50,UO-31,3.03 µM
same,LC50,UO-31,42.6 µM
same,TGI,UO-31,15 µM
same,GI50,HT-29,8.72 µM
same,LC50,HT-29,> 100 µM
same,TGI,HT-29,36.3 µM
same,GI50,COLO 205,13.7 µM
same,LC50,COLO 205,56.2 µM
same,TGI,COLO 205,27.7 µM
same,GI50,SF-539,2.08 µM
same,LC50,SF-539,8.63 µM
same,TGI,SF-539,4.24 µM
same,GI50,SW-620,3.99 µM
same,LC50 (50% lethal concentration),SW-620,69.5 µM
same,TGI,SW-620,16.3 µM
same,GI50,A549,14.9 µM
same,LC50 (concentration killing 50% of cells),A549,> 100 µM
same,TGI,A549,42.4 µM
same,GI50,SR,2.97 µM
same,LC50,SR,52.7 µM
same,TGI,SR,9.06 µM
same,GI50,T47D,0.86 µM
same,LC50 (concentration killing 50% of cells),T47D,7.02 µM
same,TGI,T47D,2.57 µM
O=C1c2ccccc2C(=O)c2c1cc(SCc1ccccc1)c1nsnc21,GI50,NCI-H522,8.64 µM
same,LC50 (concentration giving 50% net cell kill),NCI-H522,> 50 µM
same,TGI,NCI-H522,> 50 µM
same,GI50,786-0,12.3 µM
same,LC50 (concentration killing 50% of cells),786-0,> 50 µM
same,TGI,786-0,25.4 µM
same,GI50,[1],12.7 µM
same,GI50,OVCAR-8,3.5 µM
same,TGI,OVCAR-8,25.8 µM
same,CC50,OVCAR-8,> 50 µM
same,GI50,IGROV-1,6.06 µM
same,LC50,IGROV-1,38.9 µM
same,TGI,IGROV-1,15.4 µM
same,GI50,SNB-75,8.26 µM
same,LC50 (concentration killing 50% of cells),SNB-75,31 µM
same,TGI,SNB-75,16 µM
same,GI50,U-251,6.46 µM
same,LC50,U-251,30.3 µM
same,TGI,U-251,14 µM
same,GI50,UACC-62,8.22 µM
same,LC50,UACC-62,33.7 µM
same,TGI,UACC-62,18.6 µM
same,GI50,[2],9.48 µM
same,GI50,MOLT-4,1.2 µM
same,LC50,MOLT-4,> 50 µM
same,TGI,MOLT-4,3.62 µM
same,GI50,[3],8.4 µM
same,GI50,PC-3,10.8 µM
same,LC50 (concentration killing 50% of cells),PC-3,50.1 µM
same,TGI,PC-3,43.4 µM
same,GI50,[4],10.5 µM
same,GI50,RXF 393,7.2 µM
same,LC50 (concentration killing 50% of cells),RXF 393,27.4 µM
same,TGI,RXF 393,14 µM
same,GI50,NCI/ADR-RES,12.9 µM
same,LC50 (concentration killing 50% of cells),NCI/ADR-RES,> 50 µM
same,TGI,NCI/ADR-RES,> 50 µM
same,GI50,SN12C,7.16 µM
same,TGI,SN12C,14.5 µM
same,CC50,SN12C,29.3 µM
same,GI50,TK-10,32 µM
same,LC50 (concentration killing 50% of cells),TK-10,> 50 µM
same,TGI,TK-10,> 50 µM
same,GI50,SK-MEL-5,7.17 µM
same,LC50,SK-MEL-5,49.8 µM
same,TGI,SK-MEL-5,21.2 µM
same,GI50,NCI-H460,> 50 µM
same,LC50 (concentration killing 50% of cells),NCI-H460,32.8 µM
same,TGI,NCI-H460,16.8 µM
same,GI50,[5],16.1 µM
same,GI50,SK-OV-3,13.7 µM
same,LC50,SK-OV-3,> 50 µM
same,TGI,SK-OV-3,18.5 µM
same,GI50,UACC-257,9.05 µM
same,LC50,UACC-257,35.4 µM
same,TGI,UACC-257,17.1 µM
same,GI50,UO-31,7.83 µM
same,LC50,UO-31,43.5 µM
same,TGI,UO-31,18.5 µM
same,GI50,HT-29,> 50 µM
same,LC50,HT-29,> 50 µM
same,TGI,HT-29,> 50 µM
same,GI50,COLO 205,35.5 µM
same,LC50,COLO 205,> 50 µM
same,TGI,COLO 205,> 50 µM
same,GI50,SF-539,10.5 µM
same,LC50,SF-539,38.9 µM
same,TGI,SF-539,20.2 µM
same,GI50,SW-620,9.99 µM
same,LC50 (50% lethal concentration),SW-620,35.1 µM
same,TGI,SW-620,18.7 µM
same,GI50,A549,> 50 µM
same,LC50 (concentration killing 50% of cells),A549,> 50 µM
same,TGI,A549,> 50 µM
same,GI50,SR,1.99 µM
same,LC50,SR,> 50 µM
same,TGI,SR,13.1 µM
same,GI50,T47D,1.16 µM
same,LC50 (concentration killing 50% of cells),T47D,42.9 µM
same,TGI,T47D,5.29 µM
